# In ChEMBL document CHEMBL1649184, “Mutations in the nonstructural protein 3A confer resistance to the novel enterovirus replication inhibitor TTP-8307” (Antimicrob Agents Chemother, 2009):
# The source made the active and inactive calls. The calls are words filed in the database; no cut-off is given here.
# Tests used:
# [1] = tested on: Coxsackievirus B3; assay: Antiviral activity against Human coxsackievirus B3 harboring wild type nonstructural protein 3A infected in african green monkey Vero cells assessed as inhibition of virus-induced cytopathic effect after 3 days by plaque assay; type: functional, organism-based; details: Enterovirus B, 72 h
# [2] = tested on: Coxsackievirus B3; assay: Antiviral activity against Human coxsackievirus B3 harboring nonstructural protein 3A V45A mutant infected in african green monkey Vero cells assessed as inhibition of virus-induced cytopathic effect after 3 days by plaque assay; type: functional, organism-based; details: Enterovirus B, 72 h
# [3] = tested on: Coxsackievirus B3; assay: Antiviral activity against Human coxsackievirus B3 harboring nonstructural protein 3A H57Y mutant infected in african green monkey Vero cells assessed as inhibition of virus-induced cytopathic effect after 3 days by plaque assay; type: functional, organism-based; details: Enterovirus B, 72 h
# [4] = tested on: Coxsackievirus B3; assay: Antiviral activity against Human coxsackievirus B3 harboring nonstructural protein 3A I54F mutant infected in african green monkey Vero cells assessed as inhibition of virus-induced cytopathic effect after 3 days by plaque assay; type: functional, organism-based; details: Enterovirus B, 72 h
# [5] = tested on: Coxsackievirus B3; assay: Antiviral activity against Human coxsackievirus B3 harboring nonstructural protein 3A I8T mutant infected in african green monkey Vero cells assessed as inhibition of virus-induced cytopathic effect after 3 days by plaque assay; type: functional, organism-based; details: Enterovirus B, 72 h
# [6] = Cytotoxicity against human HeLa cells; type: cell-based; details: read-out: TC50 (the source's name)
# Method in brief: (§1)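 Cytotoxicity measured on confluent Vero and HeLa cells, given as 50% cytotoxic concentration; solubility limit in assay medium 100 µM.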
# [7] = Cytotoxicity against african green monkey Vero cells; type: cell-based; details: chlorocebus sabaeus, read-out: TC50 (the source's name); method in brief: as §1
# [8] = tested on: Vero; assay: Antiviral activity against Coxsackievirus B3 (strain Nancy) infected in african green monkey Vero cells assessed as inhibition of virus-induced cytopathic effect after 3 days by plaque assay; type: functional, cell-based
# Method in brief: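 Confluent Vero cells infected with CVB3 for 2 h at 37°C with gentle shaking, washed twice with PBS, then overlaid with 0.4% agar with or without compound. After 3-4 days, fixed with 4% formaldehyde, agar removed, Giemsa-stained and plaques counted. Read at day 3 post-infection; averages ± SD of three independent experiments.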
# [9] = tested on: rhinovirus B70; assay: Antiviral activity against Human rhinovirus 70 infected in african green monkey Vero cells assessed as inhibition of virus-induced cytopathic effect after 3 days by MTS-based CPE reduction assay; type: functional, organism-based; details: Rhinovirus B, 72 h
# Method in brief: (§2)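 Confluent cells infected with 100 CCID50 virus; 2 h adsorption at 37°C (35°C for rhinovirus), then inoculum removed and serial compound dilutions added. Incubated 3 days at 37°C until full CPE in virus controls. MTS/PMS added for 2 h, OD498 read; % CPE from cell and virus controls; EC50 as 50% protection, by logarithmic interpolation. Mean of ≥3 independent experiments.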
# [10] = tested on: Poliovirus 3; assay: Antiviral activity against Human poliovirus 3 strain Sabin infected in african green monkey Vero cells assessed as inhibition of virus-induced cytopathic effect after 3 days by MTS-based CPE reduction assay; type: functional, organism-based; details: Enterovirus C, 72 h
# Method in brief: (§3)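 Confluent cells infected with 100 CCID50 virus, adsorbed 2 h at 37°C, then virus removed and serial compound dilutions added (DMSO stocks diluted in MEM with 2% FBS). Incubated 3 days at 37°C until full CPE in virus controls. Viability read by MTS/PMS, OD498 after 2 h. EC50 by logarithmic interpolation of % CPE protection. Mean of at least three independent experiments.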
# [11] = tested on: rhinovirus A41; assay: Antiviral activity against Human rhinovirus 41 infected in african green monkey Vero cells assessed as inhibition of virus-induced cytopathic effect after 3 days by MTS-based CPE reduction assay; type: functional, organism-based; details: Rhinovirus A, 72 h; method in brief: as §2
# [12] = tested on: rhinovirus B72; assay: Antiviral activity against Human rhinovirus 72 infected in african green monkey Vero cells assessed as inhibition of virus-induced cytopathic effect after 3 days by MTS-based CPE reduction assay; type: functional, organism-based; details: Rhinovirus B, 72 h; method in brief: as §2
# [13] = tested on: rhinovirus B14; assay: Antiviral activity against Human rhinovirus 14 infected in african green monkey Vero cells assessed as inhibition of virus-induced cytopathic effect after 3 days by MTS-based CPE reduction assay; type: functional, organism-based; details: Rhinovirus B, 72 h; method in brief: as §2
# [14] = Antiviral activity against Human rhinovirus 42 infected in african green monkey Vero cells assessed as inhibition of virus-induced cytopathic effect after 3 days by MTS-based CPE reduction assay; type: functional, cell-based; details: Rhinovirus B, 72 h; method in brief: as §2
# [15] = Antiviral activity against Coxsackievirus B3 (strain Nancy) infected in african green monkey Vero cells assessed as inhibition of virus-induced cytopathic effect after 3 days by MTS-based CPE reduction assay; type: functional, cell-based; details: Enterovirus B, 72 h; method in brief: as §2
# [16] = Antiviral activity against Human coxsackievirus A16 (strain G-10) A16 infected in african green monkey Vero cells assessed as inhibition of virus-induced cytopathic effect after 3 days by MTS-based CPE reduction assay; type: functional, cell-based; details: Enterovirus A, 72 h; method in brief: as §2
# [17] = tested on: rhinovirus A2; assay: Antiviral activity against Human rhinovirus 2 infected in african green monkey Vero cells assessed as inhibition of virus-induced cytopathic effect after 3 days by MTS-based CPE reduction assay; type: functional, organism-based; details: Rhinovirus A, 72 h; method in brief: as §2
# [18] = tested on: rhinovirus A45; assay: Antiviral activity against Human rhinovirus 45 infected in african green monkey Vero cells assessed as inhibition of virus-induced cytopathic effect after 3 days by MTS-based CPE reduction assay; type: functional, organism-based; details: Rhinovirus A, 72 h; method in brief: as §2
# [19] = tested on: rhinovirus B86; assay: Antiviral activity against Human rhinovirus 86 infected in african green monkey Vero cells assessed as inhibition of virus-induced cytopathic effect after 3 days by MTS-based CPE reduction assay; type: functional, organism-based; details: Rhinovirus B, 72 h; method in brief: as §2
# [20] = tested on: rhinovirus A89; assay: Antiviral activity against Human rhinovirus 89 infected in african green monkey Vero cells assessed as inhibition of virus-induced cytopathic effect after 3 days by MTS-based CPE reduction assay; type: functional, organism-based; details: Rhinovirus A, 72 h; method in brief: as §2
# [21] = tested on: rhinovirus A39; assay: Antiviral activity against Human rhinovirus 39 infected in african green monkey Vero cells assessed as inhibition of virus-induced cytopathic effect after 3 days by MTS-based CPE reduction assay; type: functional, organism-based; details: Rhinovirus A, 72 h; method in brief: as §2
# [22] = tested on: Coxsackievirus B3; assay: Inhibition of viral polyprotein synthesis in Coxsackievirus B3 (strain Nancy) infected in buffalo green monkey cells at 25 uM by SDS PAGE assay; type: functional, cell-based
# Method in brief: (§4)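 Confluent BGM cells infected with CVB3 at MOI 50. At 5 h, methionine starvation for 30 min, then 30-min [35S]Met pulse with or without 25 µM compound. At 6 h, lysed in Tris-HCl pH 7.4/NaCl/EDTA/NP-40/0.05% SDS buffer; translation products resolved by SDS-PAGE. Three independent experiments.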
# [23] = tested on: rhinovirus A29; assay: Antiviral activity against Human rhinovirus 29 infected in african green monkey Vero cells assessed as inhibition of virus-induced cytopathic effect after 3 days by MTS-based CPE reduction assay; type: functional, organism-based; details: Rhinovirus A, 72 h; method in brief: as §2
# [24] = Antiviral activity against Human enterovirus 71 (strain BRCR) infected in african green monkey Vero cells assessed as inhibition of virus-induced cytopathic effect after 3 days by MTS-based CPE reduction assay; type: functional, cell-based; details: Enterovirus A, 72 h; method in brief: as §2
# [25] = tested on: rhinovirus A85; assay: Antiviral activity against Human rhinovirus 85 infected in african green monkey Vero cells assessed as inhibition of virus-induced cytopathic effect after 3 days by MTS-based CPE reduction assay; type: functional, organism-based; details: Rhinovirus A, 72 h; method in brief: as §2
# [26] = tested on: Poliovirus 2; assay: Antiviral activity against Human poliovirus 2 Sabin infected in african green monkey Vero cells assessed as inhibition of virus-induced cytopathic effect after 3 days by MTS-based CPE reduction assay; type: functional, organism-based; details: Enterovirus C, 72 h; method in brief: as §3
# [27] = tested on: Vero; assay: Antiviral activity against Coxsackievirus B3 (strain Nancy) infected in african green monkey Vero cells assessed as inhibition viral replication at 25 uM administered at 1 hr interval starting at 3 hrs after viral infection; type: functional, cell-based
# Method in brief: (§5)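 Confluent Vero cells infected with 10⁴ CCID50 CVB3, 1 h adsorption at 37°C, inoculum replaced with medium. Compound (final 25 µM) added at 1-h intervals, starting 1 h before infection. At 8 h post-infection, supernatant and intracellular RNA collected and viral RNA quantified by one-step TaqMan qRT-PCR against a synthetic transcript standard curve; normalized to 0-h point; two independent experiments.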
# [28] = tested on: Coxsackievirus B3 (strain Nancy); assay: Antiviral activity against Coxsackievirus B3 (strain Nancy) infected in buffalo green monkey cells assessed as inhibition of viral RNA accumulation at 2 mM by luciferase reporter gene assay; type: functional, cell-based
# [29] = tested on: Coxsackievirus B3; assay: Inhibition of viral polyprotein processing in Coxsackievirus B3 (strain Nancy) infected in buffalo green monkey cells at 25 uM by SDS PAGE assay; type: functional, cell-based; method in brief: as §4
# [30] = tested on: rhinovirus A9; assay: Antiviral activity against Human rhinovirus 9 infected in african green monkey Vero cells assessed as inhibition of virus-induced cytopathic effect after 3 days by MTS-based CPE reduction assay; type: functional, organism-based; details: Rhinovirus A, 72 h; method in brief: as §2
# [31] = tested on: Poliovirus 1; assay: Antiviral activity against Human poliovirus 1 strain Sabin infected in african green monkey Vero cells assessed as inhibition of virus-induced cytopathic effect after 3 days by MTS-based CPE reduction assay; type: functional, cell-based; details: Enterovirus C, 72 h; method in brief: as §3
# [32] = tested on: rhinovirus A63; assay: Antiviral activity against Human rhinovirus 63 infected in african green monkey Vero cells assessed as inhibition of virus-induced cytopathic effect after 3 days by MTS-based CPE reduction assay; type: functional, organism-based; details: Rhinovirus A, 72 h; method in brief: as §2
# [33] = Antiviral activity against Human coxsackievirus A21 (strain Coe) infected in african green monkey Vero cells assessed as inhibition of virus-induced cytopathic effect after 3 days by MTS-based CPE reduction assay; type: functional, cell-based; details: Enterovirus C, 72 h; method in brief: as §3
# [34] = tested on: Vero; assay: Antiviral activity against Coxsackievirus B3 (strain Nancy) infected in african green monkey Vero cells assessed as inhibition viral replication at 25 uM administered at 1 hr interval starting at 1 hr before viral infection measured within first 3 hrs postinfection; type: functional, cell-based; method in brief: as §5
# [35] = tested on: Coxsackievirus B3 (strain Nancy); assay: Antiviral activity against Coxsackievirus B3 (strain Nancy) infected in buffalo green monkey cells assessed as inhibition of viral RNA accumulation at 25 uM by luciferase reporter gene assay; type: functional, cell-based
# Method in brief: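 BGM cells transfected with RNA from SalI-linearized CVB3 subgenomic replicon with luciferase replacing P1, with or without 25 µM compound. At set times post-transfection, cells washed with PBS, lysed, and luciferase measured as relative light units. Averages ± SD of three independent experiments.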
# [36] = tested on: rhinovirus A15; assay: Antiviral activity against Human rhinovirus 15 infected in african green monkey Vero cells assessed as inhibition of virus-induced cytopathic effect after 3 days by MTS-based CPE reduction assay; type: functional, organism-based; details: Rhinovirus A, 72 h; method in brief: as §2
SMILES,EC50 [1] [nM],EC50 [2] [nM],EC50 [3] [nM],EC50 [4] [nM],EC50 [5] [nM],EC50 [9] [nM],EC50 [10] [nM],EC50 [11] [nM],EC50 [12] [nM],EC50 [13] [nM],EC50 [14] [nM],EC50 [15] [nM],EC50 [16] [nM],EC50 [17] [nM],EC50 [18] [nM],EC50 [19] [nM],EC50 [20] [nM],EC50 [21] [nM],EC50 [23] [nM],EC50 [24] [nM],also measured
Fc1cccc(F)c1C1SCc2nc3cc(C(F)(F)F)ccc3n21 (stereo not drawn),2900,3600,3400,3700,2900,–,–,–,–,–,–,–,–,–,–,–,–,–,–,–,–
C[C@@H](NC(=O)c1cccc(-c2c[nH]c(-c3cc4ccccc4cn3)n2)c1)c1ccc(F)cc1,–,–,–,–,–,–,–,–,–,–,–,–,–,–,–,–,–,–,–,–,CC50 [6]: > 100000 nM; CC50 [7]: > 100000 nM
C[C@@H](NC(=O)c1cccc(-c2cnc(-c3cc4ccccc4cn3)[nH]2)c1)c1ccc(F)cc1,1900,17700,15300,19800,6000,> 50000,270,> 50000,> 50000,> 50000,> 50000,1200,850,800,990,> 50000,> 50000,650,770,> 60000,inhibition [8]: Dose-dependent effect; inhibition [22]: inactive; EC50 [25]: 1220 nM; EC50 [26]: 580 nM; inhibition [27]: inactive; inhibition [28]: Active; inhibition [29]: inactive; EC50 [30]: > 50000 nM; EC50 [31]: 510 nM; EC50 [32]: 91 nM; EC50 [33]: 5340 nM; inhibition [34]: Active; inhibition [35]: Active; EC50 [36]: > 50000 nM
CC(C)S(=O)(=O)n1c(N)nc2ccc(/C(=N/O)c3ccccc3)cc21 [ENVIROXIME],500,1500,1700,1800,700,110,40,27,720,110,110,1900,120,26,250,140,100,28,29,150,EC50 [25]: 33 nM; EC50 [26]: 60 nM; EC50 [30]: 38 nM; EC50 [31]: 190 nM; EC50 [32]: 27 nM; EC50 [33]: 480 nM; EC50 [36]: 42 nM
